Reference: ChEMBL document CHEMBL4265908, “Structure-activity and structure-property relationships of novel Nrf2 activators with a 1,2,4-oxadiazole core and their therapeutic effects on acetaminophen (APAP)-induced acute liver injury” (Eur J Med Chem, 2018)
Values after ≈ are worked out from the molar mass of the structure shown. Active and inactive are the calls of the source. The rule behind the calls is not given here.

What was measured:
[1] = target: T1, Nuclear factor erythroid 2-related factor 2 (Homo sapiens) (UniProt Q16236); test: Activation of Nrf2 in human HepG2-ARE-C8 cells assessed as induction of ARE-mediated luciferase activity at 40 uM after 24 hrs by luciferase reporter gene assay relative to control; type: cell-based
T1 sequence (whole entry): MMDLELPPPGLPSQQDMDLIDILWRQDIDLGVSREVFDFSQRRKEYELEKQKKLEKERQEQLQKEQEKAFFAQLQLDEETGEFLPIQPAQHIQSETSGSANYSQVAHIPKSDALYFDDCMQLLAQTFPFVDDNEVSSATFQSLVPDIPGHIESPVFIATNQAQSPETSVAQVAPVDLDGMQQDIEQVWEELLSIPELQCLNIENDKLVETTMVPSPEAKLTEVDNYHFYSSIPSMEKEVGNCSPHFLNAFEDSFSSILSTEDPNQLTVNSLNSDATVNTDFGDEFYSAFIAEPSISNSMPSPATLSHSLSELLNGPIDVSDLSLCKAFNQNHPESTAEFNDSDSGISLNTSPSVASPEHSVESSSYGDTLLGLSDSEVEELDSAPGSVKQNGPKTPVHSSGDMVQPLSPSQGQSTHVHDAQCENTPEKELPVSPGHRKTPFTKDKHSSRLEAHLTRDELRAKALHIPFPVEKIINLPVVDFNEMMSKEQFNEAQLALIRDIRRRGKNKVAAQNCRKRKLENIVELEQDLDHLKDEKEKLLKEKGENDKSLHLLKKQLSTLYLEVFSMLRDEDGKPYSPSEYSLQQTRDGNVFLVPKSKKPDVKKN
Outline: (§1)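 HepG2-ARE-C8 cells stably carrying ARE-luciferase, grown in DMEM with 10% FBS at 37 °C and 5% CO2. Seeded at 5 × 10^4 cells/well, left overnight, then given compound diluted from a 10 mM DMSO stock for 24 h. Cells lysed and luciferase read as RLU. Inductivity = (RLUtest − RLUblank)/(RLUcontrol − RLUblank), with DMSO as control. Mean ± SEM of three experiments.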

[2] = Lipophilicity, log D of the compound at pH 7.4 by potentiometric titration method; type: physicochemical; conditions: buffer
Outline: (§2)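 Intrinsic aqueous solubility and logD at pH 7.4 determined by Avdeef-Bucher potentiometric titration on a pION Gemini Profiler.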

[3] = Intrinsic aqueous solubility of the compound by potentiometric titration method; type: physicochemical; outline: as §2
[4] = target: T1, Nuclear factor erythroid 2-related factor 2 (Homo sapiens); test: Activation of Nrf2 in human HepG2-ARE-C8 cells assessed as induction of ARE-mediated luciferase activity at 0.01 uM after 24 hrs by luciferase reporter gene assay relative to control; type: cell-based; outline: as §1
[5] = target: T1, Nuclear factor erythroid 2-related factor 2 (Homo sapiens); test: Activation of Nrf2 in human HepG2-ARE-C8 cells assessed as induction of ARE-mediated luciferase activity at 0.1 uM after 24 hrs by luciferase reporter gene assay relative to control; type: cell-based; outline: as §1
[6] = target: T1, Nuclear factor erythroid 2-related factor 2 (Homo sapiens); test: Activation of Nrf2 in human HepG2-ARE-C8 cells assessed as induction of ARE-mediated luciferase activity at 20 uM after 24 hrs by luciferase reporter gene assay relative to control; type: cell-based; outline: as §1
[7] = target: T1, Nuclear factor erythroid 2-related factor 2 (Homo sapiens); test: Activation of Nrf2 in human HepG2-ARE-C8 cells assessed as induction of ARE-mediated luciferase activity at 1 uM after 24 hrs by luciferase reporter gene assay relative to control; type: cell-based; outline: as §1
[8] = target: T1, Nuclear factor erythroid 2-related factor 2 (Homo sapiens); test: Activation of Nrf2 in human HepG2-ARE-C8 cells assessed as induction of ARE-mediated luciferase activity at 80 uM after 24 hrs by luciferase reporter gene assay relative to control; type: cell-based; outline: as §1
HepG2 = test: Cytotoxicity against human HepG2 cells at 80 uM after 24 hrs by MTT assay; type: cell-based; conditions: hepg2, 24 h
L02 [9] = test: Hepatoprotective activity against APAP-induced cell injury in human LO2 cells assessed as increase in cell viability at 20 uM pretreated for 24 hrs followed by APAP treatment measured after 24 hrs by MTT assay; type: functional
Outline: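 LO2 cells plated for 12 h and pretreated for 24 h with 5, 10 or 20 μM compound. One arm was first transfected with 50 nM Nrf2 siRNA before receiving 20 μM compound. Medium then replaced with medium containing 8 mM APAP for 24 h. Viability by MTT at A570. Mean ± SD of three experiments.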

L02 [10] = test: Cytotoxicity against human LO2 cells at 160 uM after 24 hrs by MTT assay; type: cell-based; conditions: l02, 24 h
Outline: (§3)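 LO2 cells plated for 12 h, then treated for 24 h with 0, 0.2, 2, 20, 40, 80 or 160 μM compound diluted in medium from a DMSO stock. MTT (5 mg/mL stock) added for 4 h, formazan dissolved in DMSO, A570 read. Viability computed from OD relative to DMSO control and blank. Mean ± SD of three experiments.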

[11] = target: T1, Nuclear factor erythroid 2-related factor 2 (Homo sapiens); test: Activation of Nrf2 in human HepG2-ARE-C8 cells assessed as induction of ARE-mediated luciferase activity at 0.2 uM after 24 hrs by luciferase reporter gene assay relative to control; type: cell-based
[12] = target: T1, Nuclear factor erythroid 2-related factor 2 (Homo sapiens); test: Activation of Nrf2 in human HepG2-ARE-C8 cells assessed as induction of ARE-mediated luciferase activity at 0.02 uM after 24 hrs by luciferase reporter gene assay relative to control; type: cell-based
[13] = target: T1, Nuclear factor erythroid 2-related factor 2 (Homo sapiens); test: Activation of Nrf2 in human HepG2-ARE-C8 cells assessed as induction of ARE-mediated luciferase activity at 2 uM after 24 hrs by luciferase reporter gene assay relative to control; type: cell-based
L02 [14] = test: Cytotoxicity against human LO2 cells up to 160 uM after 24 hrs by MTT assay; type: cell-based; conditions: l02, 24 h; outline: as §3

CC(C)(C)c1ccc(-c2noc(-c3ccc(F)c(F)c3)n2)cc1
Activity [1]: 13.2 | logD [2]: 3.92 | solubility [3]: 91 µM (≈ 28.6 µg/mL) | Activity [4]: 1.35 | Activity [5]: 2.88 | Activity [6]: 8.35 | Activity [7]: 2.91 | Activity [8]: 24 | Activity (HepG2): Non-Toxic

CN(C)C=O
Activity [1]: 2.97 | Activity [4]: 0.82 | Activity [5]: 1 | Activity [6]: 1.65 | Activity [7]: 1.1 | Activity (L02 [9]): Active

Fc1ccc(-c2nc(-c3ccc(Br)cc3)no2)cc1F
Activity [1]: 12.2 | logD [2]: 3.91 | solubility [3]: 77 µM (≈ 26 µg/mL) | Activity [4]: 2.68 | Activity [5]: 3.78 | Activity [6]: 8.65 | Activity [7]: 4.49 | Activity [8]: 18.2 | Activity (HepG2): Non-Toxic

Cc1ccc(-c2noc(-c3ccc(F)c(F)c3)n2)cc1
Activity [1]: 6.62 | logD [2]: 4.16 | solubility [3]: 35 µM (≈ 9.53 µg/mL) | Activity [4]: 0.67 | Activity [5]: 1.22 | Activity [6]: 2.51 | Activity [7]: 1.85 | Activity [8]: 10.2 | Activity (HepG2): Non-Toxic

Fc1ccc(-c2nc(-c3ccc4nc[nH]c4c3)no2)c(Cl)c1
Activity [1]: 14.7 | Activity [4]: 0.68 | Activity [5]: 2.98 | Activity [6]: 11.8 | Activity [7]: 4.22 | Activity [8]: 18.3 | Activity (HepG2): Non-Toxic

Fc1ccc(-c2nc(-c3ccc4nc[nH]c4c3)no2)cc1F
Activity [1]: 42.6 | logD [2]: 3.3 | solubility [3]: 99 µM (≈ 29.5 µg/mL) | Activity [4]: 1.46 | Activity [5]: 6.21 | Activity (L02 [10]): <= 20% | Activity [6]: 24 | Activity [7]: 12.3 | Activity [8]: 49.9 | Activity (HepG2): Non-Toxic

Fc1ccc(-c2nc(-c3ccc4ccccc4c3)no2)cc1F
Activity [1]: 1.96 | Activity [4]: 1.16 | Activity [5]: 1.27 | Activity [6]: 1.96 | Activity [7]: 1.52 | Activity [8]: 3.57 | Activity (HepG2): Non-Toxic

Fc1ccc(-c2noc(-c3ccc(F)c(F)c3)n2)cc1F
Activity [1]: 2.68 | Activity [4]: 1.42 | Activity [5]: 1.36 | Activity [6]: 1.73 | Activity [7]: 1.73 | Activity [8]: 2.56 | Activity (HepG2): Non-Toxic

Brc1ccc(-c2nc(-c3ccc4nc[nH]c4c3)no2)cc1
Activity [1]: 3.44 | Activity [4]: 0.22 | Activity [5]: 0.25 | Activity [6]: 13.4 | Activity [7]: 0.87 | Activity [8]: 2.75 | Activity (HepG2): Non-Toxic

Fc1ccc(-c2nc(-c3ccncc3)no2)cc1F
Activity [1]: 1.72 | Activity [4]: 1.08 | Activity [5]: 1.62 | Activity [6]: 1.29 | Activity [7]: 1.07 | Activity [8]: 2.88 | Activity (HepG2): Non-Toxic

Cc1ccnc(-c2noc(-c3ccc(F)c(F)c3)n2)c1
Activity [1]: 9.76 | logD [2]: 2.65 | solubility [3]: 220 µM (≈ 60.1 µg/mL) | Activity [4]: 0.63 | Activity [5]: 1.06 | Activity [6]: 8.96 | Activity [7]: 2.04 | Activity [8]: 10.6 | Activity (HepG2): Non-Toxic

Fc1ccc(-c2nc(-c3ccc4nc[nH]c4c3)no2)c(F)c1
Activity [1]: 7.34 | Activity [4]: 1.62 | Activity [5]: 2.17 | Activity [6]: 4.58 | Activity [7]: 2.48 | Activity [8]: 8.36 | Activity (HepG2): Non-Toxic

COc1cccc(-c2noc(-c3ccc(F)c(F)c3)n2)c1
Activity [1]: 15.2 | logD [2]: 3.91 | solubility [3]: 86 µM (≈ 24.8 µg/mL) | Activity [4]: 1.63 | Activity [5]: 1.87 | Activity [6]: 14.2 | Activity [7]: 5.35 | Activity [8]: 16.4 | Activity (HepG2): Non-Toxic

Fc1ccc(-c2nc(-c3ccccc3F)no2)cc1F
Activity [1]: 5.91 | Activity [4]: 3.85 | Activity [5]: 3.96 | Activity [6]: 4.85 | Activity [7]: 4.25 | Activity [8]: 6.95 | Activity (HepG2): Non-Toxic

Fc1ccc(-c2nc(-c3ccc4nc[nH]c4c3)no2)c(Br)c1
Activity [1]: 21.6 | Activity [4]: 1.01 | Activity [5]: 2.65 | Activity [6]: 12.1 | Activity [7]: 4.18 | Activity [8]: 25.1 | Activity (HepG2): Non-Toxic

Clc1cccc(-c2nc(-c3ccc4nc[nH]c4c3)no2)c1
Activity [1]: 13.2 | Activity [4]: 1.74 | Activity [5]: 3.23 | Activity [6]: 12.8 | Activity [7]: 4.78 | Activity [8]: 19.1 | Activity (HepG2): Non-Toxic

CC(C)(C)c1cc(O)ccc1O [E319]
Activity [1]: 2.14 | Activity [11]: 1.25 | Activity [12]: 1.18 | Activity [13]: 1.24 | Activity (L02 [14]): <= 7% | Activity [6]: 1.41 | Activity [8]: 5.27 | Activity (L02 [9]): Active

Fc1cc(F)c(-c2nc(-c3ccc4nc[nH]c4c3)no2)cc1Cl
Activity [1]: 5.14 | Activity [4]: 1.94 | Activity [5]: 1.18 | Activity [6]: 3.35 | Activity [7]: 1.26 | Activity [8]: 7.61 | Activity (HepG2): Non-Toxic

Fc1ccc(-c2nc(-c3ccc4nc[nH]c4c3)no2)cc1
Activity [4]: 1.57 | Activity (L02 [10]): <= 20% | Activity (HepG2): Non-Toxic

Fc1ccc(-c2nc(-c3ncccc3F)no2)cc1F
Activity [1]: 2.52 | Activity [4]: 1.15 | Activity [5]: 1.25 | Activity [6]: 1.75 | Activity [7]: 1.56 | Activity [8]: 2.95 | Activity (HepG2): Non-Toxic

Cc1cccc(-c2noc(-c3ccc(F)c(F)c3)n2)n1
Activity [1]: 4.46 | logD [2]: 2.86 | solubility [3]: 200 µM (≈ 54.6 µg/mL) | Activity [4]: 1.16 | Activity [5]: 1.08 | Activity [6]: 3.96 | Activity [7]: 2.65 | Activity [8]: 5.68 | Activity (HepG2): Non-Toxic

Fc1ccc(-c2nc(-c3ccc(Cl)cc3)no2)cc1F
Activity [1]: 8.29 | Activity [4]: 2.85 | Activity [5]: 3.06 | Activity [6]: 7.65 | Activity [7]: 3.85 | Activity [8]: 9.95 | Activity (HepG2): Non-Toxic

Fc1ccc(-c2nc(-c3ccc(-c4ccccc4)cc3)no2)cc1F
Activity [1]: 10.8 | logD [2]: 4.75 | solubility [3]: 16 µM (≈ 5.35 µg/mL) | Activity [4]: 1.15 | Activity [5]: 1.25 | Activity [6]: 8.54 | Activity [7]: 6.75 | Activity [8]: 14.7 | Activity (HepG2): Non-Toxic

Fc1cccc(-c2nc(-c3ccc4nc[nH]c4c3)no2)c1
Activity [1]: 12.4 | Activity [4]: 1.21 | Activity [5]: 2.69 | Activity [6]: 8.83 | Activity [7]: 4.49 | Activity [8]: 14.1 | Activity (HepG2): Non-Toxic

Fc1ccc(-c2noc(-c3ccc(F)c(F)c3)n2)nc1
Activity [1]: 5.79 | Activity [4]: 0.96 | Activity [5]: 1.97 | Activity [6]: 2.95 | Activity [7]: 2.17 | Activity [8]: 6.35 | Activity (HepG2): Non-Toxic

Fc1ccc(-c2nc(-c3ccccn3)no2)cc1F
Activity [1]: 1.32 | Activity [4]: 0.65 | Activity [5]: 0.83 | Activity [6]: 1.31 | Activity [7]: 1.05 | Activity [8]: 2.55 | Activity (HepG2): Non-Toxic
